Data from ChEMBL document CHEMBL1140069, “In vitro antifungal activity of polyfunctionalized 2-(hetero)arylquinolines prepared through imino Diels-Alder reactions” (2008).

Experiments:
Format in all cases: functional
[1] = tested on: Nakaseomyces glabratus; experiment: Antimicrobial activity against Candida glabrata C115 isolate at 25 ug/ml after 24 hrs
How it was run: (§1)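 Percent growth inhibition in 96-well microplates. Compound stocks in DMSO (≤2%) were diluted in RPMI-1640 to final 100–6.25 µg/mL, and 100 µL inoculum was added (final 200 µL). Controls were a growth well (inoculum with matching DMSO, no compound) and a sterility well (no inoculum). Inhibition was calculated against growth and sterility wells.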

[2] = tested on: Pichia kudriavzevii; experiment: Antimicrobial activity against Candida krusei C117 isolate at 6.25 ug/ml after 24 hrs; how it was run: as §1
[3] = tested on: Candida albicans; experiment: Antimicrobial activity against Candida albicans C126 isolate at 12.5 ug/ml after 24 hrs
How it was run: (§2)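 Growth-inhibition microplate test. Strains are grown on Sabouraud-chloramphenicol agar for 48 h at 30 °C, and inoculum is added to RPMI-1640 containing compound at a final 100–6.25, with DMSO ≤2%. Each strain has a growth control (same DMSO, no compound) and a sterility control.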

[4] = tested on: Candida albicans; experiment: Antimicrobial activity against Candida albicans C128 isolate at 12.5 ug/ml after 24 hrs; how it was run: as §2
[5] = tested on: Candida parapsilosis; experiment: Antimicrobial activity against Candida parapsilosis C124 isolate at 50 ug/ml after 24 hrs; conditions: Lodderomyces parapsilosis; how it was run: as §1
[6] = tested on: Candida albicans; experiment: Antimicrobial activity against Candida albicans C126 isolate at 25 ug/ml after 24 hrs; how it was run: as §2
[7] = tested on: Candida albicans; experiment: Antimicrobial activity against Candida albicans C127 isolate at 12.5 ug/ml after 24 hrs; conditions: C127, 24 h; how it was run: as §2
[8] = tested on: Pichia kudriavzevii; experiment: Antimicrobial activity against Candida krusei C117 isolate at 50 ug/ml after 24 hrs; how it was run: as §1
[9] = tested on: Candida albicans; experiment: Antimicrobial activity against Candida albicans C128 isolate at 25 ug/ml after 24 hrs; how it was run: as §2
[10] = tested on: Pichia kudriavzevii; experiment: Antimicrobial activity against Candida krusei C117 isolate at 12.5 ug/ml after 24 hrs; how it was run: as §1
[11] = tested on: Pichia kudriavzevii; experiment: Antimicrobial activity against Candida krusei C117 isolate at 25 ug/ml after 24 hrs; how it was run: as §1
[12] = tested on: Candida albicans; experiment: Antimicrobial activity against Candida albicans C130 isolate at 25 ug/ml after 24 hrs; how it was run: as §2
[13] = tested on: Candida albicans; experiment: Antimicrobial activity against Candida albicans C128 isolate at 100 ug/ml after 24 hrs; how it was run: as §2
[14] = tested on: Candida albicans; experiment: Antimicrobial activity against Candida albicans C126 isolate at 100 ug/ml after 24 hrs; how it was run: as §2
[15] = tested on: Candida albicans; experiment: Antimicrobial activity against Candida albicans C129 isolate at 25 ug/ml after 24 hrs; how it was run: as §2
[16] = tested on: Candida albicans; experiment: Antimicrobial activity against Candida albicans C127 isolate at 50 ug/ml after 24 hrs; conditions: C127, 24 h; how it was run: as §2
[17] = tested on: Candida albicans; experiment: Antimicrobial activity against Candida albicans C129 isolate at 50 ug/ml after 24 hrs; how it was run: as §2
[18] = tested on: Candida albicans; experiment: Antimicrobial activity against Candida albicans C127 isolate at 25 ug/ml after 24 hrs; conditions: C127, 24 h; how it was run: as §2
[19] = tested on: Candida albicans; experiment: Antimicrobial activity against Candida albicans C129 isolate at 100 ug/ml after 24 hrs; how it was run: as §2
[20] = tested on: Candida parapsilosis; experiment: Antimicrobial activity against Candida parapsilosis C124 isolate at 100 ug/ml after 24 hrs; conditions: Lodderomyces parapsilosis; how it was run: as §1
[21] = tested on: Candida albicans; experiment: Antimicrobial activity against Candida albicans C130 isolate at 6.25 ug/ml after 24 hrs; how it was run: as §2
[22] = tested on: Nakaseomyces glabratus; experiment: Antimicrobial activity against Candida glabrata C115 isolate at 12.5 ug/ml after 24 hrs; how it was run: as §2
[23] = tested on: Candida parapsilosis; experiment: Antimicrobial activity against Candida parapsilosis C124 isolate at 6.25 ug/ml after 24 hrs; conditions: Lodderomyces parapsilosis; how it was run: as §1
[24] = tested on: Pichia kudriavzevii; experiment: Antimicrobial activity against Candida krusei C117 isolate at 100 ug/ml after 24 hrs; how it was run: as §1
[25] = tested on: Candida albicans; experiment: Antimicrobial activity against Candida albicans C129 isolate at 6.25 ug/ml after 24 hrs; how it was run: as §2
[26] = tested on: Candida albicans; experiment: Antimicrobial activity against Candida albicans C129 isolate at 12.5 ug/ml after 24 hrs; how it was run: as §2
[27] = tested on: Candida parapsilosis; experiment: Antimicrobial activity against Candida parapsilosis C124 isolate at 12.5 ug/ml after 24 hrs; conditions: Lodderomyces parapsilosis; how it was run: as §1

Compound: c1ccc2nc(-c3ccncc3)ccc2c1
- inhibition at 25 µg/mL [1]: 4%
- inhibition at 6.25 µg/mL [2]: 0%
- inhibition at 12.5 µg/mL [3]: 0%
- inhibition at 12.5 µg/mL [4]: 0%
- inhibition at 50 µg/mL [5]: 5%
- inhibition at 25 µg/mL [6]: 0%
- inhibition at 12.5 µg/mL [7]: 0%
- inhibition at 50 µg/mL [8]: 3%
- inhibition at 25 µg/mL [9]: 0%
- inhibition at 12.5 µg/mL [10]: 0%
- inhibition at 25 µg/mL [11]: 0%
- inhibition at 25 µg/mL [12]: 48%
- inhibition at 100 µg/mL [13]: 88%
- inhibition at 100 µg/mL [14]: 69%
- inhibition at 25 µg/mL [15]: 50%
- inhibition at 50 µg/mL [16]: 65%
- inhibition at 50 µg/mL [17]: 82%
- inhibition at 25 µg/mL [18]: 0%
- inhibition at 100 µg/mL [19]: 85%
- inhibition at 100 µg/mL [20]: 55%
- inhibition at 6.25 µg/mL [21]: 0%
- inhibition at 12.5 µg/mL [22]: 1%
- inhibition at 6.25 µg/mL [23]: 0%
- inhibition at 100 µg/mL [24]: 66%
- inhibition at 6.25 µg/mL [25]: 0%
- inhibition at 12.5 µg/mL [26]: 3%
- inhibition at 12.5 µg/mL [27]: 0%

Compound: Cc1cc(-c2ccncc2)nc2ccccc12
- inhibition at 25 µg/mL [1]: 4%
- inhibition at 6.25 µg/mL [2]: 0%
- inhibition at 12.5 µg/mL [3]: 0%
- inhibition at 12.5 µg/mL [4]: 0%
- inhibition at 50 µg/mL [5]: 5%
- inhibition at 25 µg/mL [6]: 0%
- inhibition at 12.5 µg/mL [7]: 0%
- inhibition at 50 µg/mL [8]: 3%
- inhibition at 25 µg/mL [9]: 0%
- inhibition at 12.5 µg/mL [10]: 0%
- inhibition at 25 µg/mL [11]: 0%
- inhibition at 25 µg/mL [12]: 48%
- inhibition at 100 µg/mL [13]: 88%
- inhibition at 100 µg/mL [14]: 69%
- inhibition at 25 µg/mL [15]: 50%
- inhibition at 50 µg/mL [16]: 65%
- inhibition at 50 µg/mL [17]: 82%
- inhibition at 25 µg/mL [18]: 0%
- inhibition at 100 µg/mL [19]: 85%
- inhibition at 100 µg/mL [20]: 55%
- inhibition at 6.25 µg/mL [21]: 0%
- inhibition at 12.5 µg/mL [22]: 1%
- inhibition at 6.25 µg/mL [23]: 0%
- inhibition at 100 µg/mL [24]: 66%
- inhibition at 6.25 µg/mL [25]: 0%
- inhibition at 12.5 µg/mL [26]: 3%
- inhibition at 12.5 µg/mL [27]: 0%
